Assay results from ChEMBL document CHEMBL3804769, “Antibacterial Diamines Targeting Bacterial Membranes” (J Med Chem, 2016).
Active and inactive are the calls of the source. No cut-off for these calls is given here.

How the values were obtained:
[1] = Hemolytic activity in human RBC after 1 hr; format: ADME, cell-based, Erythrocyte; settings: red blood cells
Procedure, shortened: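 Human red blood cells, stored at 4 °C, added to serially diluted compound and incubated 1 h at 37 °C without shaking. Plates centrifuged and supernatant absorbance read at 540 nm. Triton X-100 as positive control. HC50 is the concentration lysing 50% of cells.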

[2] = test system: Staphylococcus aureus; assay: Antibacterial activity against methicillin-resistant Staphylococcus aureus clinical isolate 20467BA SPA type 59 after 24 hrs by microbroth dilution method; format: functional
Procedure, shortened: (§1)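 MRSA isolates from ICU surfaces, stored at −80 °C and grown in Mueller-Hinton broth. Overnight cultures diluted and added to serially diluted compound at ~10⁵ CFU/mL, broth microdilution. Plates incubated 24 h at 37 °C, growth read as absorbance at 620 nm. MIC99 taken as the lowest concentration giving complete growth inhibition.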

[3] = Selectivity index, ratio of CC50 for HEK293T/17 cells to MIC99 for Staphylococcus aureus RN4220 ATCC 35556; format: toxicity, cell-based; settings: human, read-out: Selectivity Index
Procedure, shortened: (§2)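 CC50: HEK293T/17 or A549 cells seeded at 10⁴ per well in DMEM with 10% FBS at 37 °C, 5% CO2. After 24 h, wells PBS-washed and serially diluted compound applied for 48 h, with viability read by MTS and CC50 taken by nonlinear regression. MIC99 by CLSI broth microdilution, overnight at 37 °C without shaking, from three independent tests. SI = CC50/MIC99.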

[4] = Selectivity index, ratio of CC50 for HEK293T/17 cells to MIC99 for methicillin-resistant Staphylococcus aureus clinical isolate
[5] = test system: Staphylococcus aureus; assay: Antibacterial activity against Staphylococcus aureus RN4220 ATCC 35556 at 0.5 times MIC99 after 24 hrs by checkerboard assay in presence of ampicillin; format: functional
Procedure, shortened: (§3)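 Checkerboard assay: compound serially diluted along one axis of a 96-well plate and antibiotic along the other, in LB. Each well inoculated with 2 × 10⁴ CFU and incubated 24 h at 37 °C. ΣFIC = FIC A + FIC B, where each FIC is the combination MIC99 divided by the MIC99 of that drug alone.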

[6] = test system: Staphylococcus aureus; assay: Antibacterial activity against methicillin-resistant Staphylococcus aureus clinical isolate 30253CA SPA type 7 after 24 hrs by microbroth dilution method; format: functional; procedure, shortened: as §1
[7] = test system: Pseudomonas aeruginosa; assay: Antibacterial activity against Pseudomonas aeruginosa PAO1 ATCC 47085 in early exponential-phase assessed as membrane damage at 2 times MIC99 after 15 mins by transmission electron microscopy; format: functional, organism-based
Procedure, shortened: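 Cells grown in LB to early exponential phase (OD600 ~0.4). Exposed to 2× MIC99 for 15–60 min, washed twice in phosphate buffer, fixed in 2.5% glutaraldehyde, then imaged by transmission electron microscopy.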

[8] = Toxicity in adult L4/juvenile L1 stages of Caenorhabditis elegans N2 assessed as survival at 64 ug/ml incubated for 96 hrs measured every 12 hrs; format: organism-based; settings: in vivo
Procedure, shortened: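 C. elegans N2 kept on NGM agar at 22 °C. Compound mixed into molten NGM agar at 64 μg/mL. L4 adults, L1 juveniles and synchronized eggs transferred onto test plates and held at 22 °C for 96 h. Death, development and egg production checked every 12 h.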

[9] = test system: Staphylococcus aureus; assay: Antibacterial activity against methicillin-resistant Staphylococcus aureus clinical isolate at MIC99 after 12 hrs by microbroth dilution method in presence of 10% fetal bovine serum; format: functional, organism-based
Procedure, shortened: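 Broth microdilution MIC99 run with 10% fetal bovine serum in the medium, after 12 h preincubation of compound with the serum. Plates incubated overnight at 37 °C without shaking. MIC99 taken as the lowest concentration giving complete growth inhibition.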

[10] = test system: Staphylococcus aureus; assay: Antibacterial activity against Staphylococcus aureus RN4220 ATCC 35556 incubated overnight by microbroth dilution method; format: functional
Procedure, shortened: (§4)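 Bacteria grown in LB medium. CLSI microbroth dilution in 96-well plates, overnight at 37 °C without shaking. MIC99 taken as the lowest concentration giving complete growth inhibition. Three independent determinations, reported as mean ± SD.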

[11] = test system: Caenorhabditis elegans; assay: Toxicity in adult L4/juvenile L1 stages of Caenorhabditis elegans N2 assessed as effect on egg development at 64 ug/ml incubated for 96 hrs measured every 12 hrs; format: organism-based; settings: in vivo
Procedure, shortened: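 C. elegans N2 maintained on NGM agar at 22 °C. Compound mixed into molten NGM agar at 64 μg/mL. L4 adults, L1 juveniles and synchronized eggs transferred onto test plates and kept 96 h at 22 °C. Checked every 12 h for death, development and egg production. Gentamicin and […] as controls.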

[12] = Cytotoxicity against human A549 cells after 48 hrs by MTS conversion assay; format: cell-based
Procedure, shortened: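 HEK293T/17 and A549 cells maintained in DMEM with 10% FBS at 37 °C, 5% CO2. Seeded at 10⁴ cells per well; after 24 h, washed with PBS and exposed to serially diluted compound for 48 h. Viability read by MTS conversion. CC50 obtained by nonlinear regression.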

[13] = test system: Caenorhabditis elegans; assay: Toxicity in adult L4/juvenile L1 stages of Caenorhabditis elegans N2 assessed as deleterious effect on genotype at 64 ug/ml incubated for 96 hrs measured every 12 hrs; format: organism-based; settings: in vivo
[14] = test system: Staphylococcus aureus; assay: Bactericidal activity against Staphylococcus aureus RN4220 ATCC 35556 assessed as reduction in bacterial burden at 4 times MIC99; format: functional
[15] = test system: Staphylococcus aureus; assay: Bactericidal activity against Staphylococcus aureus RN4220 ATCC 35556 in stationary-phase assessed as reduction in bacterial burden at 4 times MIC99 after 2 to 6 hrs by time-kill assay; format: functional, organism-based
Procedure, shortened: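 Overnight cultures washed and resuspended in PBS, then diluted 100-fold into LB (exponential-phase model) or into 1% PBS (stationary-phase model). Test agent added at 4× MIC99. Incubated at 37 °C with shaking at 200 rpm. CFU counted on LB agar at 0, 2, 4 and 6 h.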

[16] = Selectivity index, ratio of CC50 for HEK293T/17 cells to MIC99 for Escherichia coli ANS1; procedure, shortened: as §2
[17] = test system: Staphylococcus aureus; assay: Antibacterial activity against Staphylococcus aureus RN4220 ATCC 35556 at 0.5 times MIC99 after 24 hrs by checkerboard assay in presence of norfloxacin; format: functional; procedure, shortened: as §3
[18] = test system: Staphylococcus aureus; assay: Antibacterial activity against methicillin-resistant Staphylococcus aureus clinical isolate 20225B SPA type 15 after 24 hrs by microbroth dilution method; format: functional; procedure, shortened: as §1
[19] = test system: Pseudomonas aeruginosa; assay: Potentiation of kanamycin-induced antibacterial activity against Pseudomonas aeruginosa PAO1 ATCC 47085 assessed as kanamycin MIC at 0.5 times MIC99 after 24 hrs by checkerboard assay (reference value: 64 ug/ml); format: functional; settings: PAO1 ATCC 47085, 24 h; procedure, shortened: as §3
[20] = test system: Staphylococcus aureus; assay: Antibacterial activity against Staphylococcus aureus RN4220 ATCC 35556 in exponential-phase assessed as cytoplasmic membrane depolarization at 1 to 4 times MIC99 by fluorescent probe DiSC3-5 based fluorophotometric analysis; format: functional, organism-based
Procedure, shortened: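 Log-phase cells (OD600 ~0.7) washed and resuspended to OD600 0.05 in 5 mM HEPES pH 7.2 with 5 mM glucose and 100 mM KCl. Loaded with 0.4 μM DiSC3-5 in the dark until fluorescence fell stably by about 90%. Compound added at 4× or 1× MIC99 and fluorescence recorded continuously at 25 °C (ex 622/em 670 nm). 2,4-Dinitrophenol as positive control. Three independent experiments.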

[21] = test system: Escherichia coli; assay: Antibacterial activity against Escherichia coli ANS1 incubated overnight by microbroth dilution method; format: functional; procedure, shortened: as §4

**Q.** Which results are given for Cl.Cl.S=C(NCCCNCCCCCNCCCNC(=S)NCC(c1ccccc1)c1ccccc1)NCC(c1ccccc1)c1ccccc1?
**A.** HC50 at 1 h [1]: 64 µg/mL; MIC99 [2]: 1 µg/mL; selectivity ratio [3]: 16; Selectivity Index [4]: 32; fractional inhibitory concentration index (FICI) [5]: 0.75; MIC99 [6]: 1 µg/mL; Activity [7]: Active; survival at 96 h, 64 ug/ml [8]: 100%; Activity [9]: Active; MIC99 [10]: 2 µg/mL; Activity [11]: Non-toxic; CC50 at 48 h [12]: 64 µg/mL; Activity [13]: Non-toxic; Activity [14]: >2 deltalog10CFU/ml; Activity [15]: Active; Selectivity Index [16]: 16; fractional inhibitory concentration index (FICI) [17]: 0.75; MIC99 [18]: 1 µg/mL; MIC99 [19]: 8 µg/mL; Activity [20]: Active; MIC99 [21]: 2 µg/mL
